Test results from ChEMBL document CHEMBL4428057, “Discovery, Synthesis, and Evaluation of 2,4-Diaminoquinazolines as a Novel Class of Pancreatic β-Cell-Protective Agents against Endoplasmic Reticulum (ER) Stress” (J Med Chem, 2016).
Activity calls are given as the source filed them. The rule behind the calls is not given here.

Legend:
Pancreatic beta cell [1] = assay: Suppression of tunicamycin impaired glucose-stimulated insulin secretion in human Beta cells at 10 to 20 uM preincubated for 48 hrs followed by glucose addition for 1 hr by ELISA; assay type: functional, cell-based
Procedure, shortened: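 Human islets (50 of equal size) in 96-well plates given Tm 1 µg/mL plus compound for 48 h, preincubated 1 h in KRBH (pH 7.4) with 2.5 mM glucose, then stimulated 1 h with 2.5 or 20 mM glucose. Secreted insulin by human insulin ELISA, normalized to total protein by Bradford.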

INS1 [2] = assay: Reversal of tunicamycin-induced suppression of MafA mRNA levels in rat INS-1 cells at 20 uM after 24 hrs by qRT-PCR method; assay type: functional, cell-based
Procedure, shortened: (§1)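 INS-1 cells (4×10^5/well, 6-well plates) given Tm 0.1 µg/mL ± compound 20 µM or DMSO for 24 h. INS1, INS2, PDX1 and MafA mRNA measured by qRT-PCR with rat primers. Means of 3 replicate wells, representative of 3 independent experiments; SD.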

[3] = biological target: T1, Cyclic AMP-dependent transcription factor ATF-6 alpha (Rattus norvegicus) (UniProt G3V909); assay: Inhibition of ATF6 in rat INS-1 cells assessed as suppression of tunicamycin induced GRP94 mRNA levels at 20 uM after 4 to 24 hrs by qRT-PCR method; assay type: cell-based
T1 sequence (whole entry): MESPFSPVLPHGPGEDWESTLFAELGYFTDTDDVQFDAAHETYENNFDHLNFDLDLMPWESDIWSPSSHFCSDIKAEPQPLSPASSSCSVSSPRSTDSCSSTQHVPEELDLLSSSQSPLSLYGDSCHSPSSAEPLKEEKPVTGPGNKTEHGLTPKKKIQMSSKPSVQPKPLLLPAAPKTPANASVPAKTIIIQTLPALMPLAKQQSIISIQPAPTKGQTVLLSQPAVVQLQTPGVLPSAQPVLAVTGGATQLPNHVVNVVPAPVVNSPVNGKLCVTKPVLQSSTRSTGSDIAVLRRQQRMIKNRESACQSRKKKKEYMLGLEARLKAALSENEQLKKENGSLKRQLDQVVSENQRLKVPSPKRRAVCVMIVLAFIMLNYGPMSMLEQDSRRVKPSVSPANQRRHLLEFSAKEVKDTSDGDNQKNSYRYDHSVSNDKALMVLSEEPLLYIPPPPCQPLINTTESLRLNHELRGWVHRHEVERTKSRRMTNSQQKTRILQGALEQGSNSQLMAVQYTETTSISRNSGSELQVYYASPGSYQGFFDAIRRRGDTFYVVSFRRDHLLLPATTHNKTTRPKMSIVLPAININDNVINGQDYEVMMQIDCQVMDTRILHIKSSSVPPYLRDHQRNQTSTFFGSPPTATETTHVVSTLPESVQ
Procedure, shortened: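 INS-1 cells seeded at 4×10^5/well in 6-well plates, given Tm 0.1 µg/mL ± compound 20 µM or DMSO for the indicated times. Bip or GRP94 mRNA measured by qRT-PCR, expressed as fold-increase over untreated control. Means of 3 replicate wells, representative of 3 independent experiments.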

INS1 [4] = assay: Reversal of tunicamycin suppressed INS2 mRNA levels in rat INS-1 cells at 20 uM after 24 hrs by qRT-PCR method; assay type: functional, cell-based; procedure, shortened: as §1
Beta-TC6 = assay: Protection against tunicamycin induced endoplasmic reticulum stress in mouse BetaTC6 cells assessed as increase in cell viability after 72 hrs by CellTiter-Glo assay; assay type: functional, cell-based
Procedure, shortened: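 βTC6 cells (DMEM, 15% FBS) seeded at 3×10^3/well in 384-well plates with Tm 0.25 µg/mL ± compound or DMSO for 72 h. Viability by CellTiter-Glo (ATP luminescence) or MTT: 3 h with reagent at 37 °C, then 4 h with crystal-dissolving solution, absorbance at 570 nm. 3 replicate wells, 3 experiments.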

INS1 [5] = assay: Reversal of tunicamycin-induced suppression of PDX1 mRNA levels in rat INS-1 cells at 20 uM after 24 hrs by qRT-PCR method; assay type: functional, cell-based; procedure, shortened: as §1
INS1 [6] = assay: Protection against tunicamycin induced endoplasmic reticulum stress in rat INS-1 cells assessed as increase in cell viability at 2.5 to 20 uM after 72 hrs by MTT assay; assay type: functional, cell-based
Procedure, shortened: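 INS-1 cells at 3×10^3/well in 384-well plates treated with Tm 0.1 µg/mL ± compound or DMSO for 72 h. MTT reagent for 3 h at 37 °C, crystal-dissolving solution for 4 h, absorbance at 570 nm. Means of 3 replicate wells, representative of 3 experiments, SD.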

INS1 [7] = assay: Protection against tunicamycin induced endoplasmic reticulum stress in rat INS-1 cells assessed as increase in cell viability after 3 days by CellTiter-Glo assay relative to control; assay type: functional
Procedure, shortened: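 INS-1 cells at 3×10^3/well (384-well) co-treated with Tm 0.1 µg/mL and compound for 72 h; CellTiter-Glo ATP luminescence. Activity is % rescue, with Tm alone = 0% and DMSO without Tm = 100%. EC50 from ten 2-fold serial dilutions by curve fit; triplicate.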

INS1 [8] = assay: Reversal of tunicamycin-induced suppression of INS1 mRNA levels in rat INS-1 cells at 20 uM after 24 hrs by qRT-PCR method; assay type: functional, cell-based; procedure, shortened: as §1
INS1 [9] = assay: Protection against BFA induced endoplasmic reticulum stress in rat INS-1 cells assessed as increase in cell viability at 20 uM after 72 hrs by CellTiter-Glo assay; assay type: functional, cell-based
Procedure, shortened: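 INS-1 cells at 3×10^3/well (384-well) treated with brefeldin A 0.2 µg/mL ± compound 20 µM or DMSO for 72 h. Viability read as intracellular ATP by CellTiter-Glo luminescence. Means of 3 replicate wells, representative of 3 independent experiments; SD.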

Rattus norvegicus = organism: Rattus norvegicus; assay: Inhibition of IRE1alpha in rat INS-1 cells assessed as suppression of tunicamycin induced spliced XBP1 mRNA levels in at 20 uM after 4 to 24 hrs by agarose gel electrophoresis based RT-PCR method; assay type: cell-based
Procedure, shortened: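 Total XBP1 mRNA amplified by RT-PCR from INS-1 cells treated with Tm 0.1 µg/mL ± compound 20 µM or DMSO for the indicated times. Unspliced and spliced forms resolved on agarose gel; cyclophilin A as internal control. Representative of 3 independent experiments.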

INS1 [10] = assay: Reversal of tunicamycin induced PARP cleavage in rat INS-1 cells at 20 uM after 2 to 24 hrs by Western blot analysis; assay type: functional, cell-based
Procedure, shortened: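 Western blots of INS-1 cells (8×10^5/60-mm dish) treated with Tm 0.1 µg/mL ± compound 20 µM or DMSO for the indicated times. Lysates with EDTA and phosphatase inhibitors; 20 µg protein on 7% SDS-PAGE, PVDF. Primary antibodies at 1:1000 against ATF4, CHOP, cleaved caspase 3 or PARP; α-tubulin loading control; HRP secondaries. Representative of 3 experiments.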

Pancreatic beta cell [11] = assay: Decrease in tunicamycin induced apoptosis in human Beta cells assessed as […] insulin cells level at 10 uM after 48 hrs by TUNEL staining based confocal microscopy (reference value: 15%); assay type: functional; design: scale not given: the % may be the effect or the level left

inhibition [3]: Active
Structure (SMILES): COc1ccc(CNc2nc(N3CCCCC3CO)nc3ccccc23)cc1 (racemic)
Activity (Pancreatic beta cell [1]): Active | Activity (INS1 [2]): Active | Activity (INS1 [4]): Active | Activity (Beta-TC6): Dose-dependent effect | Activity (INS1 [5]): Active | Activity (INS1 [6]): Active | %max (INS1 [7]): 80.4% | Activity (INS1 [8]): Active | Activity (INS1 [9]): Active | inhibition (Rattus norvegicus): Active | Activity (INS1 [10]): Active | Activity (Pancreatic beta cell [11]): 3.5%
